# ChEMBL document CHEMBL2029236, “Tubulin binding, protein-bound conformation in solution, and antimitotic cellular profiling of noscapine and its derivatives” (J Med Chem, 2012)
# The source made the active and inactive calls. The rule behind the calls is not given here.
# Assays:
# Bos taurus [1] = species on record: Bos taurus; test: Inhibition of calf brain tubulin assembly at 1 mM
# Procedure, shortened: (§1)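 Read-out: amount of pelleted polymerized tubulin across a compound concentration range. EC50 taken at 50% reduction of the pellet. Average of three experiments.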
# [2] = Inhibition of calf brain tubulin assembly; parameters: species or system Bos taurus; procedure, shortened: as §1
# Bos taurus [3] = species on record: Bos taurus; test: Binding affinity to calf brain tubulin assessed as increase in fluorescence at 10 uM by fluorometry relative to control
# Procedure, shortened: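 Fluorescence emission spectra of 10 μM ligand with and without 10 μM tubulin in 10 mM sodium phosphate, 0.1 mM GTP, pH 7.0, 25 °C. Emission intensity (425 nm maximum) and anisotropy were compared between bound and unbound ligand.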
# Bos taurus [4] = species on record: Bos taurus; test: Binding affinity to calf brain tubulin assessed as binding constant by fluorometry; format: tissue-based
# Procedure, shortened: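 Fluorescence titration in 10 mM sodium phosphate, 0.1 mM GTP, pH 7.0, 25 °C. Ligand at 5 μM was titrated with tubulin up to 100 μM. Bound and free ligand were quantified from the change in ligand fluorescence. Binding constant fitted assuming a single site, 1:1 stoichiometry and 0.87 sites per dimer. Average of five experiments.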
# Bos taurus [5] = species on record: Bos taurus; test: Inhibition of calf brain tubulin assembly at 10 uM by fluorometry in presence of podophyllotoxin
# Bos taurus [6] = species on record: Bos taurus; test: Inhibition of calf brain tubulin assembly at 10 uM by fluorometry in presence of vinblastine
# Bos taurus [7] = species on record: Bos taurus; test: Inhibition of calf brain tubulin assembly at 10 uM by fluorometry in presence of isohomohalichondrin
# Bos taurus [8] = species on record: Bos taurus; test: Inhibition of calf brain tubulin assembly at 10 uM by fluorometry in presence of pironetin
# Bos taurus [9] = species on record: Bos taurus; test: Inhibition of calf brain tubulin assembly at 10 uM by fluorometry in presence of gossipol
# Bos taurus [10] = species on record: Bos taurus; test: Inhibition of calf brain tubulin assembly at 10 uM by fluorometry in presence of noscapine
# Bos taurus [11] = species on record: Bos taurus; test: Inhibition of calf brain tubulin assembly at 10 uM by fluorometry in presence of nocodazole
# Bos taurus [12] = species on record: Bos taurus; test: Binding affinity to calf brain tubulin alpha/beta heterodimer assessed as increase in proton signal at […] by STD NMR analysis
# Procedure, shortened: (§2)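 STD NMR with freshly prepared tubulin α/β heterodimer. Ligand:protein molar ratio 30:1 ([…], […]). Read-out: enhancement of ligand proton signals in STD spectra versus an off-resonance reference spectrum acquired without protein irradiation.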
# Bos taurus [13] = species on record: Bos taurus; test: Binding affinity to calf brain tubulin alpha/beta heterodimer assessed as increase in proton signal at […] by STD NMR analysis in the presence of noscapine; procedure, shortened: as §2
# SNU-398 [14] = test: Antiproliferative activity against human SNU398 cells; format: functional, cell-based
# Procedure, shortened: (§3)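 Cell viability assay in hepatocellular carcinoma cell lines; IC50 values derived from concentration–response data and reported in nM.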
# [15] = Antiproliferative activity against human PLC/PRF/5 cells; format: functional, cell-based; procedure, shortened: as §3
# SMMC-7721 = test: Antiproliferative activity against human SMMC7721 after 72 hrs by CellTiter Glo assay; format: functional, cell-based; conditions: SMMC-7721, 72 h; procedure, shortened: as §3
# [16] = Antiproliferative activity against human MHCC97H after 72 hrs by CellTiter Glo assay; format: functional; procedure, shortened: as §3
# Bel-7402 = test: Antiproliferative activity against human Bel7402 after 72 hrs by CellTiter Glo assay; format: functional, cell-based; conditions: Bel-7402, 72 h; procedure, shortened: as §3
# [17] = Antiproliferative activity against human Hep3B after 72 hrs by CellTiter Glo assay; format: functional, Hep 3B2; procedure, shortened: as §3
# HepG2 = test: Antiproliferative activity against human HepG2 after 72 hrs by CellTiter Glo assay; format: functional, cell-based; conditions: HepG2, 72 h; procedure, shortened: as §3
# Huh-7 = test: Antiproliferative activity against human HuH7 after 72 hrs by CellTiter Glo assay; format: functional, cell-based; conditions: Huh-7, 72 h; procedure, shortened: as §3
# [18] = Antiproliferative activity against human JHH2 after 72 hrs by CellTiter Glo assay; format: functional; procedure, shortened: as §3
# [19] = Antiproliferative activity against human JHH4 after 72 hrs by CellTiter Glo assay; format: functional; procedure, shortened: as §3
# [20] = Antiproliferative activity against human JHH7 after 72 hrs by CellTiter Glo assay; format: functional; procedure, shortened: as §3
# [21] = Antiproliferative activity against human PLC/PRF/5 after 72 hrs by CellTiter Glo assay; format: functional; conditions: PLC-PRF-5, 72 h; procedure, shortened: as §3
# [22] = Antiproliferative activity against human SNU182 after 72 hrs by CellTiter Glo assay; format: functional, cell-based; conditions: SNU-182, 72 h; procedure, shortened: as §3
# SNU-387 = test: Antiproliferative activity against human SNU387 after 72 hrs by CellTiter Glo assay; format: functional, cell-based; conditions: SNU-387, 72 h; procedure, shortened: as §3
# SNU-398 [23] = test: Antiproliferative activity against human SNU398 after 72 hrs by CellTiter Glo assay; format: functional, cell-based; conditions: SNU-398, 72 h; procedure, shortened: as §3
# SNU-423 = test: Antiproliferative activity against human SNU423 after 72 hrs by CellTiter Glo assay; format: functional, cell-based; conditions: SNU-423, 72 h; procedure, shortened: as §3
# SNU-449 = test: Antiproliferative activity against human SNU449 after 72 hrs by CellTiter Glo assay; format: functional, cell-based; conditions: SNU-449, 72 h; procedure, shortened: as §3
# SNU-475 = test: Antiproliferative activity against human SNU475 after 72 hrs by CellTiter Glo assay; format: functional, cell-based; conditions: SNU-475, 72 h; procedure, shortened: as §3
# SNU-398 [24] = test: Cell cycle arrest in human SNU398 cells assessed as accumulation at G1 phase at 2 uM after 24 hrs by FACS analysis (reference value: 55.8%); format: functional
# SNU-398 [25] = test: Cell cycle arrest in human SNU398 cells assessed as accumulation at G2 phase at 2 uM after 24 hrs by FACS analysis (reference value: 38.2%); format: functional
# SNU-398 [26] = test: Cell cycle arrest in human SNU398 cells assessed as accumulation at sub-G1 phase at 2 uM after 24 hrs by FACS analysis (reference value: 1.2%); format: functional
# [27] = Cell cycle arrest in human PLC/PRF/5 cells assessed as accumulation at G1 phase at 2 uM after 24 hrs by FACS analysis (reference value: 66.8%); format: functional, cell-based
# [28] = Cell cycle arrest in human PLC/PRF/5 cells assessed as accumulation at G2 phase at 2 uM after 24 hrs by FACS analysis (reference value: 26.1%); format: functional, cell-based
# [29] = Cell cycle arrest in human PLC/PRF/5 cells assessed as accumulation at sub-G1 phase at 2 uM after 24 hrs by FACS analysis (reference value: 1.4%); format: functional, cell-based
# [30] = Metabolic stability in microsomes assessed as compound remaining; format: ADME, Microsome
# [31] = Metabolic stability in S9 fraction assessed as compound remaining; format: ADME, subcellular
# Bos taurus [32] = species on record: Bos taurus; test: Binding affinity to calf brain tubulin assessed as increase in fluorescence at 10 uM by fluorometry in presence of Mg2+
# Bos taurus [33] = species on record: Bos taurus; test: Binding affinity to calf brain tubulin alpha/beta heterodimer by NOE method; format: tissue-based
# Procedure, shortened: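 Transferred NOE (TR-NOESY) of ligand with tubulin α/β heterodimer at 500 MHz, 298 K. The sign of the NOE cross-peaks is compared between ligand with tubulin and free ligand. Bound conformation derived with molecular mechanics.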
# SNU-398 [34] = test: Cell cycle arrest in human SNU398 cells assessed as accumulation at G1 phase after 24 hrs by FACS analysis (reference value: 55.8%); format: functional
# SNU-398 [35] = test: Cell cycle arrest in human SNU398 cells assessed as accumulation at G2 phase after 24 hrs by FACS analysis (reference value: 38.2%); format: functional
# SNU-398 [36] = test: Cell cycle arrest in human SNU398 cells assessed as accumulation at sub-G1 phase after 24 hrs by FACS analysis (reference value: 1.2%); format: functional
# [37] = Cell cycle arrest in human PLC/PRF/5 cells assessed as accumulation at G1 phase after 24 hrs by FACS analysis (reference value: 66.8%); format: functional, cell-based
# [38] = Cell cycle arrest in human PLC/PRF/5 cells assessed as accumulation at G2 phase after 24 hrs by FACS analysis (reference value: 26.1%); format: functional, cell-based
# [39] = Cell cycle arrest in human PLC/PRF/5 cells assessed as accumulation at sub-G1 phase after 24 hrs by FACS analysis (reference value: 1.4%); format: functional, cell-based
smiles,measurement,setting,value
COc1ccc2c(c1N)C(=O)O[C@@H]2[C@H]1c2c(cc3c(c2OC)OCO3)CCN1C,inhibition,Bos taurus [1],50%
same,EC50,[2],1200 nM
same,fold change (FC),Bos taurus [3],11
same,Activity,Bos taurus [4],1.15 ×10⁵ /M
same,inhibition,Bos taurus [5],Active
same,inhibition,Bos taurus [6],Active
same,inhibition,Bos taurus [7],Active
same,inhibition,Bos taurus [8],Active
same,inhibition,Bos taurus [9],Active
same,inhibition,Bos taurus [10],Active
same,inhibition,Bos taurus [11],inactive
same,inhibition,Bos taurus [12],Active
same,inhibition,Bos taurus [13],Active
same,IC50,SNU-398 [14],94.3 nM
same,IC50,[15],237 nM
same,IC50,SMMC-7721,109 nM
same,IC50,[16],351 nM
same,IC50,Bel-7402,78.4 nM
same,IC50,[17],> 1000 nM
same,IC50,HepG2,> 1000 nM
same,IC50,Huh-7,218 nM
same,IC50,[18],> 1000 nM
same,IC50,[19],107 nM
same,IC50,[20],318 nM
same,IC50,[21],278 nM
same,IC50,[22],508 nM
same,IC50,SNU-387,59.5 nM
same,IC50,SNU-398 [23],324 nM
same,IC50,SNU-423,226 nM
same,IC50,SNU-449,283 nM
same,IC50,SNU-475,584 nM
same,Activity,SNU-398 [24],22.9%
same,Activity,SNU-398 [25],59.8%
same,Activity,SNU-398 [26],13.8%
same,Activity,[27],18%
same,Activity,[28],67%
same,Activity,[29],8.4%
same,Stability,[30],< 5%
same,Stability,[31],< 5%
same,Activity,Bos taurus [32],Active
same,Activity,Bos taurus [33],Active
CC(=O)O[C@@]12CO[C@@H]1C[C@H](O)[C@@]1(C)C(=O)[C@H](O)C3=C(C)[C@@H](OC(=O)[C@H](O)[C@@H](NC(=O)OC(C)(C)C)c4ccccc4)C[C@@](O)([C@@H](OC(=O)c4ccccc4)[C@H]21)C3(C)C.O.O.O [DOCETAXEL],IC50,SNU-398 [14],16.6 nM
same,IC50,[15],12 nM
same,IC50,SMMC-7721,2 nM
same,IC50,[16],22.4 nM
same,IC50,Bel-7402,1.9 nM
same,IC50,[17],38.2 nM
same,IC50,HepG2,> 100 nM
same,IC50,Huh-7,12.1 nM
same,IC50,[18],> 100 nM
same,IC50,[19],14.1 nM
same,IC50,[21],16.7 nM
same,IC50,[22],39.2 nM
same,IC50,SNU-387,4.3 nM
same,IC50,SNU-398 [23],17.6 nM
same,IC50,SNU-423,10.8 nM
same,IC50,SNU-449,> 100 nM
same,IC50,SNU-475,20.5 nM
same,Activity,SNU-398 [34],12.7%
same,Activity,SNU-398 [35],72.2%
same,Activity,SNU-398 [36],9.3%
same,Activity,[37],11.2%
same,Activity,[38],64.4%
same,Activity,[39],16.8%
